# Assay results reported in ChEMBL document CHEMBL1142136, “Contribution of target gene mutations and efflux to decreased susceptibility of Salmonella enterica serovar typhimurium to fluoroquinolones and other antimicrobials” (2007).
# Experiments:
# Assay type in all cases: functional, Salmonella enterica subsp. enterica serovar Typhimurium
# Salmonella typhimurium [1] = experiment: Antimicrobial activity against Salmonella enterica serovar Typhimurium S21
# In short: (§1)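 MICs measured by broth microdilution on the Sensititre automated system and interpreted by CLSI broth microdilution standards. Ciprofloxacin was also tested by agar dilution, widening the range to 0.0075–128 μg/ml. Quality control strains were E. coli ATCC 25922 and 35218, E. faecalis ATCC 29212, S. aureus ATCC 29213 and P. aeruginosa ATCC 27853.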
# Salmonella typhimurium [2] = experiment: Antimicrobial activity against Salmonella enterica serovar Typhimurium S21 gyrA+; in short: as §1
# Salmonella typhimurium [3] = experiment: Antimicrobial activity against Salmonella enterica serovar Typhimurium S21 acrAB::Kan
# In short: (§2)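 MICs by automated broth microdilution panels, interpreted to CLSI broth microdilution standards. Ciprofloxacin additionally tested by agar dilution across 0.0075 to 128 μg/ml. Quality control strains: E. coli ATCC 25922 and 35218, Enterococcus faecalis ATCC 29212, S. aureus ATCC 29213, P. aeruginosa ATCC 27853. Test strains are kanamycin-marked deletion mutants of ground-beef isolate S21.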
# Salmonella typhimurium [4] = experiment: Antimicrobial activity against Salmonella enterica serovar Typhimurium S21 tolC::Kan; in short: as §2
# Salmonella typhimurium [5] = experiment: Antimicrobial activity against Salmonella enterica serovar Typhimurium S21-1 gyrA+; in short: as §1
# Salmonella typhimurium [6] = experiment: Antimicrobial activity against Salmonella enterica serovar Typhimurium CHS14 gyrA+ with GyrA D87G mutation; in short: as §1
# Salmonella typhimurium [7] = experiment: Antimicrobial activity against Salmonella enterica serovar Typhimurium CHS14 acrAB::Kan with GyrA D87G mutation; in short: as §1
# Salmonella typhimurium [8] = experiment: Antimicrobial activity against Salmonella enterica serovar Typhimurium CHS14 tolC::Kan with GyrA D87G mutant; in short: as §1
# Salmonella typhimurium [9] = experiment: Antimicrobial activity against Salmonella enterica serovar Typhimurium CHS18 with GyrA S38F mutation; in short: as §1
# Salmonella typhimurium [10] = experiment: Antimicrobial activity against Salmonella enterica serovar Typhimurium CHS18 gyrA+ with GyrA S38F mutation; in short: as §1
# Salmonella typhimurium [11] = experiment: Antimicrobial activity against Salmonella enterica serovar Typhimurium CHS18 acrAB::Kan with GyrA S38F mutation; in short: as §1
# Salmonella typhimurium [12] = experiment: Antimicrobial activity against Salmonella enterica serovar Typhimurium CHS18 tolC::Kan with GyrA S38F mutation; in short: as §1
# Salmonella typhimurium [13] = experiment: Antimicrobial activity against Salmonella enterica serovar Typhimurium S21-4 tolC::Kan with GyrA S83F, ParC S80I mutation; in short: as §1
# Salmonella typhimurium [14] = experiment: Antimicrobial activity against Salmonella enterica serovar Typhimurium CS1 with GyrA S83F, D87N, ParC S80I mutation; in short: as §1
# Salmonella typhimurium [15] = experiment: Antimicrobial activity against Salmonella enterica serovar Typhimurium CS1 gyrA+ with GyrA S83F, D87N, ParC S80I mutation; in short: as §1
# Salmonella typhimurium [16] = experiment: Antimicrobial activity against Salmonella enterica serovar Typhimurium CS1 acrAB::Kan with GyrA S83F, D87N, ParC S80I mutation; in short: as §1
# Salmonella typhimurium [17] = experiment: Antimicrobial activity against Salmonella enterica serovar Typhimurium CS1 tolC::Kan with GyrA S83F, D87N, ParC S80I mutation; in short: as §1
# Salmonella typhimurium [18] = experiment: Antimicrobial activity against Salmonella enterica serovar Typhimurium CS3 with GyrA S83F, D87N, ParC S80I mutation; in short: as §1
# Salmonella typhimurium [19] = experiment: Antimicrobial activity against Salmonella enterica serovar Typhimurium CS3 gyrA+ with GyrA S83F, D87N, ParC S80I mutation; in short: as §1
# Salmonella typhimurium [20] = experiment: Antimicrobial activity against Salmonella enterica serovar Typhimurium CS3 acrAB::Kan with GyrA S83F, D87N, ParC S80I mutation; in short: as §1
# Salmonella typhimurium [21] = experiment: Antimicrobial activity against Salmonella enterica serovar Typhimurium CS3 tolC::Kan with GyrA S83F, D87N, parC S80I mutation; in short: as §1
# Salmonella typhimurium [22] = experiment: Antimicrobial activity against Salmonella enterica serovar Typhimurium CS9 with GyrA S83F, D87N, ParC S80I mutation; in short: as §1
# Salmonella typhimurium [23] = experiment: Antimicrobial activity against Salmonella enterica serovar Typhimurium CS9 gyrA+ with GyrA S83F, D87N, ParC S80I mutation; in short: as §1
# Salmonella typhimurium [24] = experiment: Antimicrobial activity against Salmonella enterica serovar Typhimurium CS9 acrAB::Kan with GyrA S83F, D87N, ParC S80I mutation; in short: as §1
# Salmonella typhimurium [25] = experiment: Antimicrobial activity against Salmonella enterica serovar Typhimurium CS9 tolC::Kan with GyrA S83F, D87N, ParC S80I mutation; in short: as §1
# Salmonella typhimurium [26] = experiment: Antimicrobial activity against Salmonella enterica serovar Typhimurium CHS14 with GyrA D87G mutation; in short: as §1
# Salmonella typhimurium [27] = experiment: Antimicrobial activity against Salmonella enterica serovar Typhimurium CHS38 with GyrA D87G mutation; in short: as §1
# Salmonella typhimurium [28] = experiment: Antimicrobial activity against Salmonella enterica serovar Typhimurium CHS38 gyrA+ with GyrA D87G mutation; in short: as §1
# Salmonella typhimurium [29] = experiment: Antimicrobial activity against Salmonella enterica serovar Typhimurium CHS38 acrAB::Kan with GyrA D87G mutation; in short: as §1
# Salmonella typhimurium [30] = experiment: Antimicrobial activity against Salmonella enterica serovar Typhimurium CHS38 tolC::Kan with GyrA D87G mutation; in short: as §1
# Salmonella typhimurium [31] = experiment: Antimicrobial activity against Salmonella enterica serovar Typhimurium S21-4 acrAB::Kan with GyrA S83F, ParC S80I mutation; in short: as §1
# Salmonella typhimurium [32] = experiment: Antimicrobial activity against Salmonella enterica serovar Typhimurium S21-1 GyrA S83F mutant; in short: as §1
# Salmonella typhimurium [33] = experiment: Antimicrobial activity against Salmonella enterica serovar Typhimurium S21-2 with GyrA S83F, ParC S80I mutation; in short: as §1
# Salmonella typhimurium [34] = experiment: Antimicrobial activity against Salmonella enterica serovar Typhimurium S21-2 gyrA+ with ParC S80I mutation; in short: as §1
# Salmonella typhimurium [35] = experiment: Antimicrobial activity against Salmonella enterica serovar Typhimurium S21-3 with GyrA S83F, ParC S80I mutation; in short: as §1
# Salmonella typhimurium [36] = experiment: Antimicrobial activity against Salmonella enterica serovar Typhimurium S21-3 gyrA+ with ParC S80I mutation; in short: as §1
# Salmonella typhimurium [37] = experiment: Antimicrobial activity against Salmonella enterica serovar Typhimurium S21-4 with GyrA S83F, ParC S80I mutation; in short: as §1
# Salmonella typhimurium [38] = experiment: Antimicrobial activity against Salmonella enterica serovar Typhimurium S21-4 gyrA+ with ParC S80I mutation; in short: as §1
SMILES,MIC (Salmonella typhimurium [1]) [µg/mL],MIC (Salmonella typhimurium [2]) [µg/mL],MIC (Salmonella typhimurium [3]) [µg/mL],MIC (Salmonella typhimurium [4]) [µg/mL],MIC (Salmonella typhimurium [5]) [µg/mL],MIC (Salmonella typhimurium [6]) [µg/mL],MIC (Salmonella typhimurium [7]) [µg/mL],MIC (Salmonella typhimurium [8]) [µg/mL],MIC (Salmonella typhimurium [9]) [µg/mL],MIC (Salmonella typhimurium [10]) [µg/mL],MIC (Salmonella typhimurium [11]) [µg/mL],MIC (Salmonella typhimurium [12]) [µg/mL],MIC (Salmonella typhimurium [14]) [µg/mL],MIC (Salmonella typhimurium [15]) [µg/mL],MIC (Salmonella typhimurium [16]) [µg/mL],MIC (Salmonella typhimurium [17]) [µg/mL],MIC (Salmonella typhimurium [18]) [µg/mL],MIC (Salmonella typhimurium [19]) [µg/mL],MIC (Salmonella typhimurium [20]) [µg/mL],MIC (Salmonella typhimurium [21]) [µg/mL],also measured
O=C(N[C@H](CO)[C@H](O)c1ccc([N+](=O)[O-])cc1)C(Cl)Cl [CHLORAMPHENICOL],8,8,< 2,< 2,> 32,8,< 2,< 2,8,4,2,2,> 32,> 32,> 32,> 32,> 32,> 32,> 32,> 32,MIC (Salmonella typhimurium [13]): 32 µg/mL; MIC (Salmonella typhimurium [22]): > 32 µg/mL; MIC (Salmonella typhimurium [23]): > 32 µg/mL; MIC (Salmonella typhimurium [24]): > 32 µg/mL; MIC (Salmonella typhimurium [25]): > 32 µg/mL; MIC (Salmonella typhimurium [26]): 8 µg/mL; MIC (Salmonella typhimurium [27]): 32 µg/mL; MIC (Salmonella typhimurium [28]): 32 µg/mL; MIC (Salmonella typhimurium [29]): 4 µg/mL; MIC (Salmonella typhimurium [30]): 4 µg/mL
NC[C@H]1O[C@H](O[C@H]2[C@H](O)[C@@H](O[C@H]3O[C@H](CO)[C@@H](O)[C@H](N)[C@H]3O)[C@H](N)C[C@@H]2N)[C@H](O)[C@@H](O)[C@@H]1O [KANAMYCIN],< 8,< 8,> 64,> 64,< 8,> 64,> 64,> 64,8,> 64,> 64,> 64,< 8,> 64,> 64,> 64,< 8,> 64,> 64,> 64,MIC (Salmonella typhimurium [31]): > 64 µg/mL; MIC (Salmonella typhimurium [22]): < 8 µg/mL; MIC (Salmonella typhimurium [23]): > 64 µg/mL; MIC (Salmonella typhimurium [24]): > 64 µg/mL; MIC (Salmonella typhimurium [25]): > 64 µg/mL; MIC (Salmonella typhimurium [26]): < 8 µg/mL; MIC (Salmonella typhimurium [27]): 8 µg/mL; MIC (Salmonella typhimurium [28]): > 64 µg/mL; MIC (Salmonella typhimurium [29]): > 64 µg/mL; MIC (Salmonella typhimurium [30]): > 64 µg/mL
CN(C)[C@@H]1C(O)=C(C(N)=O)C(=O)[C@@]2(O)C(O)=C3C(=O)c4c(O)cccc4[C@@](C)(O)[C@H]3C[C@@H]12 [TETRACYCLINE],< 4,< 4,< 4,< 4,32,> 32,> 32,> 32,4,4,4,4,> 32,> 32,> 32,32,> 32,> 32,> 32,32,MIC (Salmonella typhimurium [32]): 32 µg/mL; MIC (Salmonella typhimurium [33]): > 32 µg/mL; MIC (Salmonella typhimurium [34]): > 32 µg/mL; MIC (Salmonella typhimurium [35]): > 32 µg/mL; MIC (Salmonella typhimurium [36]): > 32 µg/mL; MIC (Salmonella typhimurium [37]): > 32 µg/mL; MIC (Salmonella typhimurium [38]): > 32 µg/mL; MIC (Salmonella typhimurium [13]): 8 µg/mL; MIC (Salmonella typhimurium [22]): > 32 µg/mL; MIC (Salmonella typhimurium [23]): > 32 µg/mL; MIC (Salmonella typhimurium [24]): > 32 µg/mL; MIC (Salmonella typhimurium [25]): 32 µg/mL; MIC (Salmonella typhimurium [26]): > 32 µg/mL; MIC (Salmonella typhimurium [27]): 32 µg/mL; MIC (Salmonella typhimurium [28]): 32 µg/mL; MIC (Salmonella typhimurium [29]): 16 µg/mL; MIC (Salmonella typhimurium [30]): 16 µg/mL
